From ChEMBL document CHEMBL1124794, “Synthesis, chemistry, and antineoplastic activity of alpha-halopyridinium salts: potential pyridone prodrugs of acylated vinylogous carbinolamine tumor inhibitors” (J Med Chem, 1990)

How the values were obtained:
[1] = Half life of the compound; format: ADME
[2] = Hydrolysis were done at 25 degree C in 0.05 M phosphate buffer (pH 7.4); format: ADME
In short: (§1)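 Model pyridinium salts were hydrolysed to pyridones at 25 °C in 0.05 M phosphate buffer, pH 7.4. Decay of the pyridinium UV absorption maximum was monitored over time, giving pseudo-first-order k_obs and half-life.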

P388 [3] = experiment: In vivo activity against P388 Lymphocytic Leukemia in CD2F1 mice at the dose of 25 mg/kg, activity expressed as TDS; 6/6; format: functional, Mus musculus
In short: (§2)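 CD2F1 mice were inoculated with ascitic fluid holding ca. 10^6 P388 cells. Drug was given daily from 24 h after inoculation, from solutions or suspensions made fresh each day, some as a saline suspension. TDS is survivors/initial animals on day 5. BWD is body weight on day 5 minus day 1. %T/C compares median survival of treated and control mice.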

P388 [4] = experiment: In vivo activity against P388 Lymphocytic Leukemia in CD2F1 mice at the dose of 12.5 mg/kg, activity expressed as TDS; 6/6; format: functional, Mus musculus; in short: as §2
P388 [5] = experiment: In vivo activity against P388 Lymphocytic Leukemia in CD2F1 mice at the dose of 50 mg/kg, activity expressed as KE; format: functional, Mus musculus
P388 [6] = experiment: In vivo activity against P388 Lymphocytic Leukemia in CD2F1 mice at the dose of 200 mg/kg, activity expressed as TDS; 0/6; format: functional, Mus musculus; in short: as §2
P388 [7] = experiment: In vivo activity against P388 Lymphocytic Leukemia in CD2F1 mice at the dose of 12.5 mg/kg, activity expressed as % T/C; format: functional, Mus musculus; in short: as §2
P388 [8] = experiment: In vivo activity against P388 Lymphocytic Leukemia in CD2F1 mice at the dose of 12.5 mg/kg, activity expressed as body weight difference; format: functional, Mus musculus; in short: as §2
P388 [9] = experiment: In vivo activity against P388 Lymphocytic Leukemia in CD2F1 mice at the dose of 25 mg/kg, activity expressed as body weight difference; format: functional, Mus musculus; in short: as §2
P388 [10] = experiment: In vivo activity against P388 Lymphocytic Leukemia in CD2F1 mice at the dose of 100 mg/kg, activity expressed as body weight difference; format: functional, Mus musculus; in short: as §2
P388 [11] = experiment: In vivo activity against P388 Lymphocytic Leukemia in CD2F1 mice at the dose of 25 mg/kg, activity expressed as KE; format: functional, Mus musculus
P388 [12] = experiment: In vivo activity against P388 Lymphocytic Leukemia in CD2F1 mice at the dose of 50 mg/kg, activity expressed as TDS; 6/6; format: functional, Mus musculus; in short: as §2
P388 [13] = experiment: In vivo activity against P388 Lymphocytic Leukemia in CD2F1 mice at the dose of 12.5 mg/kg, activity expressed as KE; format: functional, Mus musculus
P388 [14] = experiment: In vivo activity against P388 Lymphocytic Leukemia in CD2F1 mice at the dose of 50 mg/kg, activity expressed as % T/C; format: functional, Mus musculus; in short: as §2
P388 [15] = experiment: In vivo activity against P388 Lymphocytic Leukemia in CD2F1 mice at the dose of 100 mg/kg, activity expressed as TDS; format: functional, Mus musculus; in short: as §2
P388 [16] = experiment: In vivo activity against P388 Lymphocytic Leukemia in CD2F1 mice at the dose of 100 mg/kg, activity expressed as KE; format: functional, Mus musculus
P388 [17] = experiment: In vivo activity against P388 Lymphocytic Leukemia in CD2F1 mice at the dose of 50 mg/kg, activity expressed as body weight difference; format: functional, Mus musculus; in short: as §2
P388 [18] = experiment: In vivo activity against P388 Lymphocytic Leukemia in CD2F1 mice at the dose of 25 mg/kg, activity expressed as % T/C; format: functional, Mus musculus; in short: as §2
P388 [19] = experiment: In vivo activity against P388 Lymphocytic Leukemia in CD2F1 mice at the dose of 100 mg/kg, activity expressed as % T/C; format: functional, Mus musculus; in short: as §2
[20] = Hydrolysis at 25 degree C in 0.05 M phosphate buffer (pH 7.4); the rate was too fast to measure these conditions.; format: ADME; in short: as §1
MX1 [21] = experiment: In vivo activity against murine MX-1 tumor system at the dose of 90mg/kg, activity expressed as %T/C.; format: functional, Mus musculus
P388 [22] = experiment: In vivo activity against P388 Lymphocytic Leukemia in CD2F1 mice at the dose of 400 mg/kg, activity expressed as TDS; 0/6; format: functional, Mus musculus; in short: as §2
P388 [23] = experiment: In vivo body weight difference was determined against P388 Lymphocytic Leukemia in CD2F1 mice at the dose of 12.5 mg/kg; format: functional, Mus musculus
L1210 [24] = experiment: In vivo activity against murine L1210 tumor system at the dose of 25 mg/kg, activity expressed as %T/C.; format: functional, Mus musculus
In short: (§3)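 L1210 lymphocytic leukemia: ascitic fluid with ca. 10^6 cells injected ip into CD2F1 mice. Dosing started 24 h after inoculation and was repeated daily for five doses in total, from solutions or suspensions made fresh each day. Toxicity day survivors were scored on day 5. Body weight difference is day 5 minus day 1. %T/C is based on median survival time versus controls.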

[25] = In vivo body weight difference was determined in murine M5076 tumor system at the dose of 90 mg/kg; format: functional, Mus musculus
[26] = In vivo activity against murine M5076 tumor system at the dose of 90 mg/kg, activity expressed as %T/C.; format: functional, Mus musculus
L1210 [27] = experiment: In vivo activity against murine L1210 tumor system at the dose of 50 mg/kg, activity expressed as %T/C.; format: functional, Mus musculus; in short: as §3
P388 [28] = experiment: In vivo body weight difference was determined against P388 Lymphocytic Leukemia in CD2F1 mice at the dose of 25 mg/kg; format: functional, Mus musculus
[29] = In vivo activity against murine M5076 tumor system at the dose of 45 mg/kg, activity expressed as KE; format: functional, Mus musculus
In short: (§4)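 M5076: ascitic fluid with ca. 10^6 cells inoculated ip into CD2F1 mice. Dosing started 24 h after inoculation and was then given every 4 days for four doses in total, from solutions or suspensions made fresh each day. Toxicity day survivors were scored on day 5. Body weight difference is day 14 minus day 1. %T/C is based on median survival time versus controls.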

L1210 [30] = experiment: In vivo activity against murine L1210 tumor system at the dose of 25 mg/kg, activity expressed as TDS; 6/6; format: functional, Mus musculus; in short: as §3
P388 [31] = experiment: In vivo activity against P388 Lymphocytic Leukemia in CD2F1 mice at the dose of 200 mg/kg, activity expressed as TDS; 6/6; format: functional, Mus musculus; in short: as §2
[32] = In vivo activity against murine M5076 tumor system at the dose of 90 mg/kg, activity expressed as KE; format: functional, Mus musculus
L1210 [33] = experiment: In vivo body weight difference was determined in murine L1210 tumor system at the dose of 50 mg/kg; format: functional, Mus musculus
[34] = In vivo activity against murine M5076 tumor system at the dose of 180 mg/kg, activity expressed as TDS; 3/10; format: functional, Mus musculus; in short: as §4
L1210 [35] = experiment: In vivo activity against murine L1210 tumor system at the dose of 25 mg/kg, activity expressed as KE; format: functional, Mus musculus; in short: as §3
L1210 [36] = experiment: In vivo activity against murine L1210 tumor system at the dose of 50 mg/kg, activity expressed as KE; format: functional, Mus musculus; in short: as §3
MX1 [37] = experiment: In vivo activity against murine MX-1 tumor system at the dose of 180 mg/kg, activity expressed as TDS; 0/6; format: functional, Mus musculus
P388 [38] = experiment: In vivo body weight difference was determined against P388 Lymphocytic Leukemia in CD2F1 mice at the dose of 100 mg/kg; format: functional, Mus musculus
L1210 [39] = experiment: In vivo body weight difference was determined in murine L1210 tumor system at the dose of 25 mg/kg; format: functional, Mus musculus
MX1 [40] = experiment: In vivo body weight difference was determined in murine MX-1 tumor system at the dose of 90 mg/kg; format: functional, Mus musculus
[41] = In vivo body weight difference was determined in murine M5076 tumor system at the dose of 180 mg/kg; format: functional, Mus musculus
MX1 [42] = experiment: In vivo activity against murine MX-1 tumor system at the dose of 90 mg/kg, activity expressed as TDS; 6/6; format: functional, Mus musculus
L1210 [43] = experiment: In vivo activity against murine L1210 tumor system at the dose of 100 mg/kg, activity expressed as TDS; 0/6; format: functional, Mus musculus; in short: as §3
P388 [44] = experiment: In vivo body weight difference was determined against P388 Lymphocytic Leukemia in CD2F1 mice at the dose of 50 mg/kg; format: functional, Mus musculus
[45] = In vivo activity against murine M5076 tumor system at the dose of 45 mg/kg, activity expressed as TDS; 10/10; format: functional, Mus musculus
[46] = In vivo activity against murine M5076 tumor system at the dose of mg/kg, activity expressed as %T/C.; format: functional, Mus musculus
[47] = In vivo body weight difference was determined in murine M5076 tumor system at the dose of 45 mg/kg; format: functional, Mus musculus
[48] = In vivo activity against murine M5076 tumor system at the dose of 90 mg/kg, activity expressed as TDS; 10/10; format: functional, Mus musculus
L1210 [49] = experiment: In vivo activity against murine L1210 tumor system at the dose of 50 mg/kg, activity expressed as TDS; 6/6; format: functional, Mus musculus; in short: as §3
P388 [50] = experiment: In vivo body weight difference was determined against P388 Lymphocytic Leukemia in CD2F1 mice at the dose of 200 mg/kg; format: functional, Mus musculus
P388 [51] = experiment: In vivo activity against P388 Lymphocytic Leukemia in CD2F1 mice at the dose of 100 mg/kg, activity expressed as TDS; 6/6; format: functional, Mus musculus; in short: as §2

SMILES: CCOC(=O)c1cc[n+](C)c(Cl)c1.O=S(=O)([O-])C(F)(F)F
- half-life [1]: 6 h
- K obs [2]: 0.055 min⁻¹

SMILES: CC(C)NC(=O)OCc1c(COC(=O)NC(C)C)c(-c2cc[n+](C)c(Cl)c2)n2c1CCC2.[I-]
- TDS (P388 [3]): 6
- TDS (P388 [4]): 6
- KE (P388 [5]): -1.44
- TDS (P388 [6]): 0
- T/C (P388 [7]): 103%
- BWD (P388 [8]): -0.1 g
- BWD (P388 [9]): 0.4 g
- BWD (P388 [10]): -0.8 g
- KE (P388 [11]): -1.56
- TDS (P388 [12]): 6
- KE (P388 [13]): -1.56
- T/C (P388 [14]): 112%
- TDS (P388 [15]): 6
- KE (P388 [16]): -1.07
- BWD (P388 [17]): -0.5 g
- T/C (P388 [18]): 103%
- T/C (P388 [19]): 121%

SMILES: Cc1cc(Br)c(Cl)[n+](C)c1.O=S(=O)([O-])C(F)(F)F
- half-life [1]: 17 h
- K obs [2]: 0.041 min⁻¹

SMILES: CCOC(=O)c1cc[n+](C)c(F)c1.O=S(=O)([O-])C(F)(F)F
- K obs [20]: Rate too fast

SMILES: CC(C)NC(=O)OCc1c(COC(=O)NC(C)C)c(-c2ccc(F)[n+](C)c2)n2c1CCC2.[I-]
- TDS (P388 [3]): 6
- TDS (P388 [4]): 6
- T/C (MX1 [21]): 18%
- KE (P388 [5]): 0.32
- TDS (P388 [22]): 0
- BWD (P388 [23]): 1.2 g
- T/C (L1210 [24]): 119%
- BWD [25]: -1.8 g
- T/C (P388 [7]): 112%
- T/C [26]: 125%
- T/C (L1210 [27]): 123%
- BWD (P388 [28]): -0.1 g
- KE [29]: -1.79
- TDS (L1210 [30]): 6
- TDS (P388 [31]): 2
- KE [32]: -1.4
- BWD (L1210 [33]): -0.7 g
- KE (P388 [11]): 0.06
- TDS [34]: 3
- KE (L1210 [35]): -2.09
- TDS (P388 [12]): 6
- KE (P388 [13]): -1.42
- T/C (P388 [14]): 141%
- KE (L1210 [36]): -2.03
- TDS (MX1 [37]): 0
- BWD (P388 [38]): 0.1 g
- KE (P388 [16]): 1.54
- BWD (L1210 [39]): -0.7 g
- BWD (MX1 [40]): 0.5 g
- BWD [41]: -1.4 g
- TDS (MX1 [42]): 6
- TDS (L1210 [43]): 0
- T/C (P388 [18]): 137%
- BWD (P388 [44]): 0.6 g
- TDS [45]: 10
- T/C [46]: 115%
- BWD [47]: -0.5 g
- TDS [48]: 10
- T/C (P388 [19]): 158%
- TDS (L1210 [49]): 6
- BWD (P388 [50]): -0.1 g
- TDS (P388 [51]): 6
